# Measurements gathered from unrelated publications.
# Lines come from different studies, so protocols differ.
# Cell line: K562
# Read-out: cell growth or viability
SMILES,assay,setting,measurement,result
Nc1ccccc1NC(=O)c1ccc(Cn2cnc3c(Nc4ccc(Cl)cc4)ncnc32)cc1,MTT,72 h,IC50,17.5 µM
Cc1n[nH]c2ccc3nc(-c4ccc(C(=O)N(C)CCN(C)C)cn4)c4c(c3c12)CCCCC4,resazurin,72 h,GI50,> 10 µM
Nc1ccccc1NC(=O)c1ccc(Cn2cnc3c(Nc4ccc(Br)cc4F)ncnc32)cc1,MTT,72 h,IC50,30.1 µM
CN(C)CCNC(=O)c1ccc(-c2nc3ccc4[nH]ncc4c3c3c2CC(C)(C)CC3)cc1,resazurin,72 h,GI50,3.7 µM
N#Cc1ccc(-c2cc(COc3cc(=O)oc4ccccc34)on2)cc1,MTS,72 h,IC50,> 100 µM
Cc1nc(Nc2ncc(C(=O)Nc3c(C)cccc3Cl)s2)cc(N2CC[C@H](O)C2)n1,ATP luminescence,"10 µM, 72 h",inhibition,90%
CCN(CC)CCNC(=O)c1ccc(-c2nc3ccc4[nH]ncc4c3c3c2CCCC3)cc1,resazurin,72 h,GI50,3.6 µM
FC(F)(F)c1cc(OCc2cc(-c3ccccc3)no2)c2ccccc2n1,MTS,72 h,IC50,> 100 µM
C=C(NC(=O)C(=C)NC(=O)c1csc(C2=N[C@@H]3c4csc(n4)[C@H]4NC(=O)c5csc(n5)[C@H]([C@](C)(O)[C@@H](C)O)NC(=O)[C@H]5CSC(=N5)/C(=C/C)NC(=O)[C@H]([C@@H](C)O)NC(=O)c5csc(n5)[C@]3(CC2)NC(=O)[C@H](C)NC(=O)C(=C)NC(=O)[C@H](C)NC(=O)[C@H]([C@@H](C)CC)N[C@@H]2C=Cc3c([C@H](C)O)cc(nc3[C@H]2O)C(=O)O[C@@H]4C)n1)C(N)=O,,,EC50,0.6 µM
O=c1cc(OCc2cc(-c3ccccn3)no2)c2ccccc2o1,MTS,72 h,IC50,> 100 µM
O=C(NC1CC1)c1ccc(-c2nc3ccc4[nH]ncc4c3c3c2CCCC3)cc1,resazurin,72 h,GI50,4.1 µM
FC(F)(F)c1cc(OCc2cc(-c3ccccn3)no2)c2ccccc2n1,MTS,72 h,IC50,> 100 µM
O=C(c1ccc(/C=C/c2n[nH]c3ccccc23)cc1)N1CCNCC1,,,GI50,~0.4 µM
O=C(Nc1ccc(OC(F)(F)Cl)cc1)c1cnc(N2CC[C@@H](O)C2)c(-c2cc[nH]n2)c1,ATP luminescence,72 h,EC50,0.005 µM
